ChEMBL document CHEMBL3596093, “Synthesis and antimicrobial evaluation of 5-aryl-1,2,4-triazole-3-thione derivatives containing a rhodanine moiety” (2015)
In brackets after ≈: the same amount, converted by molar mass.

Legend:
Staphylococcus aureus [1] = assay: Antibacterial activity against Staphylococcus aureus RN4220 after 24 hrs by two-fold serial dilution method; type: functional; conditions: RN4220, 24 h
Method in brief: (§1)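 Broth microdilution MIC. Bacteria grown to mid-log phase in Mueller-Hinton broth, diluted 1000-fold, about 10^5 CFU/mL. Compounds from DMSO stocks, two-fold serial dilution from a final 64 µg/mL. Incubation at 37 °C for 24 h. Growth read as absorbance at 630 nm on a microplate reader. Run in triplicate.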

Staphylococcus aureus [2] = assay: Antibacterial activity against Staphylococcus aureus KCTC 209 after 24 hrs by two-fold serial dilution method; type: functional; conditions: KCTC 209, 24 h
Method in brief: (§2)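 Strains grown to mid-log phase in Mueller-Hinton broth, then diluted 1000-fold in the same broth to about 10^5 CFU/mL. Compounds were made up as DMSO stocks and two-fold serially diluted from a final top concentration of 64 µg/mL. Incubation was 37 °C for 24 h. Growth was read as absorbance at 630 nm on a microplate reader. MIC assays were run in triplicate.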

Staphylococcus aureus [3] = assay: Antibacterial activity against Staphylococcus aureus KCTC 503 after 24 hrs by two-fold serial dilution method; type: functional; conditions: KCTC 503, 24 h; method in brief: as §2
Streptococcus mutans [4] = assay: Antibacterial activity against Streptococcus mutans 3065 after 24 hrs by two-fold serial dilution method; type: functional; conditions: Streptococcus mutans, 3065, 24 h; method in brief: as §2
Escherichia coli [5] = assay: Antibacterial activity against Escherichia coli KCTC 1924 after 24 hrs by two-fold serial dilution method; type: functional; conditions: KCTC 1924, 24 h; method in brief: as §2
Escherichia coli [6] = assay: Antibacterial activity against Escherichia coli CCARM 1356 after 24 hrs by two-fold serial dilution method; type: functional; conditions: CCARM 1356, 24 h; method in brief: as §2
Pseudomonas aeruginosa [7] = assay: Antibacterial activity against Pseudomonas aeruginosa 2742 after 24 hrs by two-fold serial dilution method; type: functional; conditions: Pseudomonas aeruginosa, 2742, 24 h; method in brief: as §2
Pseudomonas aeruginosa [8] = assay: Antibacterial activity against Pseudomonas aeruginosa 2004 after 24 hrs by two-fold serial dilution method; type: functional; conditions: Pseudomonas aeruginosa, 2004, 24 h; method in brief: as §2
Salmonella typhimurium = assay: Antibacterial activity against Salmonella typhimurium 2421 after 24 hrs by two-fold serial dilution method; type: functional, Salmonella enterica subsp. enterica serovar Typhimurium; conditions: Salmonella enterica, 2421, 24 h; method in brief: as §2
Candida albicans = assay: Antifungal activity against Candida albicans 7535 after 24 hrs by two-fold serial dilution method; type: functional; conditions: Candida albicans, 7535, 24 h
Staphylococcus aureus [9] = assay: Bactericidal activity against Staphylococcus aureus RN4220 after 24 hrs by agar plate method; type: functional; conditions: RN4220, 24 h
Method in brief: (§3)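 Samples of 5 µL from MIC wells with no visible growth were plated onto fresh Mueller-Hinton agar and incubated a further 24 h at 37 °C. MBC is the lowest concentration giving no visible colony growth on the agar. Assays were run in triplicate.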

Staphylococcus aureus [10] = assay: Bactericidal activity against Staphylococcus aureus KCTC 503 after 24 hrs by agar plate method; type: functional; conditions: KCTC 503, 24 h
Method in brief: (§4)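 5 µL from each well without visible growth plated on fresh Mueller-Hinton agar, then 37 °C for a further 24 h. MBC is the lowest concentration giving no visible colonies. Run in triplicate.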

Streptococcus mutans [11] = assay: Bactericidal activity against Streptococcus mutans 3065 after 24 hrs by agar plate method; type: functional; conditions: Streptococcus mutans, 3065, 24 h; method in brief: as §3
[12] = system: Staphylococcus aureus subsp. aureus RN4220; assay: Ratio of MBC to MIC for Staphylococcus aureus RN4220; type: functional
Method in brief: (§5)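 The ratio divides MBC by MIC for the same strain. MIC comes from two-fold broth microdilution in Mueller-Hinton broth (about 10^5 CFU/mL, 37 °C, 24 h, absorbance at 630 nm). MBC comes from subculturing 5 µL from clear wells onto Mueller-Hinton agar for another 24 h at 37 °C, taken as the lowest concentration with no colonies.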

Staphylococcus aureus [13] = assay: Ratio of MBC to MIC for Staphylococcus aureus KCTC 503; type: functional; method in brief: as §5
Staphylococcus aureus [14] = assay: Antibacterial activity against methicillin-resistant Staphylococcus aureus CCARM 3167 after 24 hrs by two-fold serial dilution method; type: functional; conditions: CCARM 3167, 24 h; method in brief: as §1
Staphylococcus aureus [15] = assay: Antibacterial activity against methicillin-resistant Staphylococcus aureus CCARM 3506 after 24 hrs by two-fold serial dilution method; type: functional; conditions: CCARM 3506, 24 h; method in brief: as §1
Staphylococcus aureus [16] = assay: Antibacterial activity against quinolone-resistant Staphylococcus aureus CCARM 3505 after 24 hrs by two-fold serial dilution method; type: functional; conditions: CCARM 3505, 24 h; method in brief: as §1
Staphylococcus aureus [17] = assay: Antibacterial activity against quinolone-resistant Staphylococcus aureus CCARM 3519 after 24 hrs by two-fold serial dilution method; type: functional; conditions: CCARM 3519, 24 h; method in brief: as §1
Staphylococcus aureus [18] = assay: Bactericidal activity against methicillin-resistant Staphylococcus aureus CCARM 3167 after 24 hrs by agar plate method; type: functional; conditions: CCARM 3167, 24 h; method in brief: as §4
Staphylococcus aureus [19] = assay: Bactericidal activity against methicillin-resistant Staphylococcus aureus CCARM 3506 after 24 hrs by agar plate method; type: functional; conditions: CCARM 3506, 24 h; method in brief: as §4
Staphylococcus aureus [20] = assay: Bactericidal activity against quinolone-resistant Staphylococcus aureus CCARM 3505 after 24 hrs by agar plate method; type: functional; conditions: CCARM 3505, 24 h; method in brief: as §4
Staphylococcus aureus [21] = assay: Bactericidal activity against quinolone-resistant Staphylococcus aureus CCARM 3519 after 24 hrs by agar plate method; type: functional; conditions: CCARM 3519, 24 h; method in brief: as §4

In the case of `O=C(O)[C@H](Cc1ccccc1)N1C(=O)/C(=C/c2ccc(/C=N/n3c(-c4ccccc4)n[nH]c3=S)cc2)SC1=S`, the MIC (Staphylococcus aureus [1]) is reported as 8 µg/mL (≈ 14 µM), the MIC (Staphylococcus aureus [2]) is reported as > 64 µg/mL and the MIC (Staphylococcus aureus [3]) is reported as 8 µg/mL (≈ 14 µM). The MIC (Streptococcus mutans [4]) was 8 µg/mL (≈ 14 µM), the MIC (Escherichia coli [5]) was > 128 µg/mL and the MIC (Escherichia coli [6]) was > 128 µg/mL. The MIC (Pseudomonas aeruginosa [7]) was > 128 µg/mL, the MIC (Pseudomonas aeruginosa [8]) was > 128 µg/mL and the MIC (Salmonella typhimurium) was > 128 µg/mL. For the same compound, the MIC (Candida albicans) was > 64 µg/mL, the MBC (Staphylococcus aureus [9]) was 16 µg/mL (≈ 28 µM) and the MBC (Staphylococcus aureus [10]) was 8 µg/mL (≈ 14 µM). The MBC (Streptococcus mutans [11]) was 16 µg/mL (≈ 28 µM), the Ratio [12] was 2 and the Ratio (Staphylococcus aureus [13]) was “<=4”. For the same compound, the MIC (Staphylococcus aureus [14]) was 8 µg/mL (≈ 14 µM), the MIC (Staphylococcus aureus [15]) was 8 µg/mL (≈ 14 µM) and the MIC (Staphylococcus aureus [16]) was 8 µg/mL (≈ 14 µM). The MIC (Staphylococcus aureus [17]) was 8 µg/mL (≈ 14 µM), the MBC (Staphylococcus aureus [18]) was 16 µg/mL (≈ 28 µM) and the MBC (Staphylococcus aureus [19]) was 32 µg/mL (≈ 56 µM). The MBC (Staphylococcus aureus [20]) was 32 µg/mL (≈ 56 µM) and the MBC (Staphylococcus aureus [21]) was 32 µg/mL (≈ 56 µM).

In the case of `O=C(O)[C@H](Cc1ccccc1)N1C(=O)/C(=C/c2ccc(/C=N/n3c(-c4ccccc4Cl)n[nH]c3=S)cc2)SC1=S`, the MIC (Staphylococcus aureus [1]) is reported as 16 µg/mL (≈ 26.4 µM), the MIC (Staphylococcus aureus [2]) is reported as > 64 µg/mL and the MIC (Staphylococcus aureus [3]) is reported as 16 µg/mL (≈ 26.4 µM). For the same compound, the MIC (Streptococcus mutans [4]) was 16 µg/mL (≈ 26.4 µM), the MIC (Escherichia coli [5]) was > 128 µg/mL and the MIC (Escherichia coli [6]) was > 128 µg/mL. The MIC (Pseudomonas aeruginosa [7]) was > 128 µg/mL, the MIC (Pseudomonas aeruginosa [8]) was > 128 µg/mL and the MIC (Salmonella typhimurium) was > 128 µg/mL. For the same compound, the MIC (Candida albicans) was > 64 µg/mL, the MBC (Staphylococcus aureus [9]) was 32 µg/mL (≈ 52.8 µM) and the MBC (Staphylococcus aureus [10]) was 64 µg/mL (≈ 106 µM). The MBC (Streptococcus mutans [11]) was > 128 µg/mL, the Ratio [12] was 2 and the Ratio (Staphylococcus aureus [13]) was “<=4”. The MIC (Staphylococcus aureus [14]) was 16 µg/mL (≈ 26.4 µM), the MIC (Staphylococcus aureus [15]) was 16 µg/mL (≈ 26.4 µM) and the MIC (Staphylococcus aureus [16]) was 16 µg/mL (≈ 26.4 µM). The MIC (Staphylococcus aureus [17]) was 16 µg/mL (≈ 26.4 µM), the MBC (Staphylococcus aureus [18]) was 32 µg/mL (≈ 52.8 µM) and the MBC (Staphylococcus aureus [19]) was 64 µg/mL (≈ 106 µM). For the same compound, the MBC (Staphylococcus aureus [20]) was > 128 µg/mL and the MBC (Staphylococcus aureus [21]) was > 128 µg/mL.
